Columns and labels:
[1] = test system: MRC5; experiment: Cytotoxicity against human MRC5 cells assessed as decrease in cell survival after 72 hrs by MTT assay; type: cell-based; conditions: MRC5, 72 h
Procedure, shortened: (§1)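 HeLa (2000/well), A549 and MRC-5 (5000/well) seeded 20 h before treatment; HL-60 (7000/well) 2 h before. Five concentrations (6.25–100 μM or 3.125–50 μM) from 5 mM DMSO stocks, final DMSO ≤1%, 72 h; survival by MTT. Cisplatin positive control; three independent experiments in triplicate.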

[2] = test system: A549; experiment: Cytotoxicity against human A549 cells assessed as decrease in cell survival after 72 hrs by MTT assay; type: functional, cell-based; conditions: A549, 72 h; procedure, shortened: as §1
[3] = Antioxidant activity assessed as DPPH free radical scavenging activity after 30 mins; type: functional
Procedure, shortened: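 DPPH (0.05 mM in methanol) mixed with equal volume of compound (DMSO solution diluted in methanol), kept in dark at room temperature 30 min; absorbance at 517 nm, methanol control, ascorbic acid positive control. IC50 = concentration giving 50% of maximum scavenging; mean ± SD of independent triplicate experiments.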

[4] = test system: HeLa; experiment: Cytotoxicity against human HeLa cells assessed as decrease in cell survival after 72 hrs by MTT assay; type: functional, cell-based; procedure, shortened: as §1
[5] = test system: HL-60; experiment: Cytotoxicity against human HL60 cells assessed as decrease in cell survival after 72 hrs by MTT assay; type: functional, cell-based; conditions: HL-60, 72 h; procedure, shortened: as §1

Row | IC50 [3] [µM] | Compound | IC50 [1] [µM] | IC50 [2] [µM] | IC50 [4] [µM] | IC50 [5] [µM]
1 | 11.7 | Cc1ccccc1C(=O)C=Cc1ccc(C(=O)Nc2nnc(-c3ccc(O)c(O)c3)s2)cc1 | 18.6 | 21.8 | 9.12 | 7.62
2 | 9.76 | COc1ccccc1C(=O)C=Cc1ccc(C(=O)Nc2nnc(-c3ccc(O)c(O)c3)s2)cc1 | 48 | 50.2 | 10.2 | 12
3 | 20.2 | O=C1O[C@H]([C@@H](O)CO)C(O)=C1O [ASCORBIC ACID] |  |  |  | 
4 | 13.9 | O=C(Nc1nnc(-c2ccc(O)c(O)c2)s1)c1ccc(C=CC(=O)c2ccccc2F)cc1 | 39.6 | 46.9 | 11.1 | 8.88
5 | 18 | O=C(/C=C/c1ccc(C(=O)Nc2nnc(-c3ccc(O)c(O)c3)s2)cc1)c1ccc(Br)cc1 | 38.2 | 87.7 | 40.2 | 9.74
6 | 14 | O=C(/C=C/c1ccc(C(=O)Nc2nnc(-c3ccc(O)c(O)c3)s2)cc1)c1ccc([N+](=O)[O-])cc1 | 39.4 | 128 | 54.8 | 11.2
